Results taken from ChEMBL document CHEMBL5053485, “Targeting Acute Myelogenous Leukemia Using Potent Human Dihydroorotate Dehydrogenase Inhibitors Based on the 2-Hydroxypyrazolo[1,5-a]pyridine Scaffold: SAR of the Biphenyl Moiety” (J Med Chem, 2021).
Activity calls are given as the source filed them. No cut-off for these calls is given here.

How the values were obtained:
[1] = n-Octanol/PBS partition coefficient, logD of the compound at pH 7.4 incubated for 20 mins by shake flask method; assay type: physicochemical
THP-1 [2] = experiment: Induction of cell differentiation in human THP-1 cells assessed as CD14 expression at 0.1 uM after 3 days by flow cytometric analysis; assay type: functional, cell-based; conditions: time 3.0 day
THP-1 [3] = experiment: Induction of apoptosis in human THP-1 cells at 0.1 uM after 3 days by Annexin-V-FITC staining based flow cytometry relative to control; assay type: functional, cell-based; conditions: time 3.0 day
Summary of the method: (§1)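 After 3 days, annexin V-FITC was read by flow cytometry. Significance versus DMSO used two-tailed paired t tests (P < 0.05). The assay was also run with 100 μM uridine.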

[4] = Solubility of compound in PBS at pH 7.4 after 24 hrs by UHPLC analysis; assay type: physicochemical
[5] = Protein binding in human serum at 50 uM after 1 hr by RP-UHPLC method; assay type: ADME, cell-free; conditions: read-out: PB (converted)
THP-1 [6] = experiment: Induction of cell differentiation in human THP-1 cells assessed as CD14 expression at 1 uM after 3 days by flow cytometric analysis; assay type: functional, cell-based; conditions: time 3.0 day
THP-1 [7] = experiment: Induction of apoptosis in human THP-1 cells at 1 uM after 3 days by Annexin-V-FITC staining based flow cytometry relative to control; assay type: functional, cell-based; conditions: time 3.0 day; summary of the method: as §1
Jurkat = experiment: Cytotoxicity against human Jurkat cells assessed as concentration required to induce more than 30% cytotoxicity incubated for 3 days by CSFE dye based assay; assay type: cell-based; conditions: 72 h, time 3 day
[8] = Metabolic stability in Sprague-Dawley rat liver microsomes assessed as parent compound remaining after 30 mins; assay type: ADME, Microsome; conditions: 0.5 h
Summary of the method: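 The regenerating system contained MgCl₂, NADP⁺, Glu6P and G6PDH. Controls were heat-inactivated microsomes and no regenerating system. Samples taken at 0–120 min were quenched in cold acetonitrile and analysed by HPLC–HRMS.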

Cc1c(-c2ccc(-c3ccccc3F)cc2)nc2ccc(F)cc2c1C(=O)O [BREQUINAR]
logD at 20 min [1]: 1.83

COc1cccc(-c2c(F)c(F)c(NC(=O)c3c(O)nn4ccccc34)c(F)c2F)c1
Activity (THP-1 [2]): Active
Activity (THP-1 [3]): Active

O=C(Nc1c(F)c(F)c(-c2ccccc2)c(F)c1F)c1c(O)nn2c(Cl)cccc12
solubility at 24 h [4]: < 6 µM

COc1cccc(-c2cc(F)c(Nc3ncccc3C(=O)O)c(F)c2)c1 [ASLAN-003]
fraction unbound at 1 h, 50 µM [5]: < 0.01

O=C(Nc1c(F)c(F)c(-c2ccnc(C(F)(F)F)c2)c(F)c1F)c1c(O)nn2ccccc12
Activity (THP-1 [6]): inactive
Activity (THP-1 [7]): inactive

O=C(Nc1c(F)c(F)c(-c2cccc(OC(F)(F)F)c2)c(F)c1F)c1c(O)nn2ccccc12
Activity (Jurkat): > 100 µM
Activity (THP-1 [2]): Active
Activity (THP-1 [3]): Active

CCCOc1cccc(-c2c(F)c(F)c(NC(=O)c3c(O)nn4ccccc34)c(F)c2F)c1
Activity (Jurkat): > 100 µM
Stability [8]: Unstable
Activity (THP-1 [2]): Active
Activity (THP-1 [3]): Active

O=C(Nc1c(F)c(F)c(-c2cccc(C(F)(F)F)c2)c(F)c1F)c1c(O)nn2ccccc12
Activity (Jurkat): > 100 µM
Activity (THP-1 [2]): Active
Activity (THP-1 [3]): Active

O=C(Nc1c(F)c(F)c(-c2cccc(O)c2)c(F)c1F)c1c(O)nn2ccccc12
Activity (THP-1 [6]): inactive
Activity (THP-1 [7]): inactive

O=C(Nc1c(F)c(F)c(-c2cccnc2)c(F)c1F)c1c(O)nn2ccccc12
Activity (THP-1 [6]): inactive
Activity (THP-1 [7]): inactive

O=C(Nc1c(F)c(F)c(-c2ccccc2)c(F)c1F)c1c(O)nn2c1CCCC2
solubility at 24 h [4]: < 6 µM

CCn1c(CO)nn(-c2cc(O[C@@H](C)C(F)(F)F)c(C(=O)Nc3c(F)cccc3Cl)cc2F)c1=O
logD at 20 min [1]: 2.7
solubility at 24 h [4]: < 1 µM
fraction unbound at 1 h, 50 µM [5]: 0.099

O=C(Nc1c(F)c(F)c(-c2cccc(F)c2)c(F)c1F)c1c(O)nn2ccccc12
logD at 20 min [1]: 2.09
Activity (THP-1 [2]): Active
Activity (THP-1 [3]): Active

O=C(Nc1c(F)c(F)c(N2CCOCC2)c(F)c1F)c1c(O)nn2ccccc12
Activity (THP-1 [6]): inactive
Activity (THP-1 [7]): inactive
